# In PubChem BioAssay:
# Active and inactive are the calls of the source.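 The calls were made as follows, unless noted: active = inhibition of the reporter signal at or above 50%; inactive = inhibition below 50%.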
# How the values were obtained:
# [1] = inhibitors of TNFa-induced NFkB p65 translocation, primary screen, imaging, HUVEC, MLSMR starter and 10KST1 sets (AID 438;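 active = inhibition above 20% together with a positive visual image hit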;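 also: compound added about 3h40 before a 20 min TNFalpha stimulation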;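 as to inhibition: signal is the nuclear over cytoplasmic p65 intensity ratio per well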); settings: HUVEC TNFa-induced p65 nuclear translocation; cell count: measured here: nuclei count (cytotoxicity indicator), at 2.08 µM; inhibition: at 2 µM, stronger effect = higher value, 0% TNFa-plus-vehicle, 100% no-TNFa wells
# [2] = inhibitors of mutant huntingtin aggregation, primary screen, imaging, exon1htt(103Q)mCFP cells, high-content imaging (AID 483;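 active = visual image review flags a hit and inhibition of aggregation exceeds 20%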;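 also: compound exposure lasted 3 days before fixation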;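 as to nuclei count: percent of the per-plate median nuclei count of sample wells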); settings: exon1htt(103Q)mCFP cell line, aggregate imaging, at 2 µM; inhibition of aggregation: stronger effect = higher value; nuclei count: measured here: cell count, toxicity
# [3] = inhibitors of E-selectin induction by TNFa, primary screen, imaging, HUVEC, immunofluorescence, MLSMR starter and 10KST1 sets (AID 487;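 active = visually confirmed hit in the image check and inhibition above 20%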;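 as to inhibition: signal is fraction of cell area covered by stained E-selectin grains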;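 as to nuclei count: 100% = median nuclei count of all wells on the same plate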); settings: HUVEC TNFalpha-induced E-selectin immunofluorescence imaging, at 2 µM; inhibition: stronger effect = higher value; nuclei count: measured here: cell number, toxicity
# [4] = target: Voltage-gated potassium channel subunit beta-2 (Rattus norvegicus) (UniProt P62483); assay: KvBeta enzyme negative modulators, primary screen, biochemical, NADPH fluorescence (AID 622;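 active = fluorescence slope higher than the sample average by over 3 SD, cut at about -0.22 in these data, passing the limit was not always enough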;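 also: slope of raw intensity against log time taken from 70 to 1610 s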); settings: recombinant KvBeta, 4-cyanobenzaldehyde reduction, at 10 µM, stronger effect = higher value
# [5] = target: Voltage-gated potassium channel subunit beta-2 (Rattus norvegicus) (UniProt P62483); assay: KvBeta positive modulators, primary screen, biochemical, NADPH fluorescence (AID 623;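 active = NADPH fluorescence slope more negative than the mean of all samples by about 3 SD, 99.7% confidence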;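 also: fluorescence intensity change per second fitted from 20 to 320 s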); settings: Recombinant KvBeta, NADPH fluorescence decrease slope, 10 min; at 10 µM; stronger effect = lower value
# [6] = target: Muscarinic acetylcholine receptor M4 (Homo sapiens) (UniProt P08173); assay: compounds altering M4/GIRK thallium flux, either direction, primary screen, M4 allosteric agonist project, cell-based, HEK293 M4/GIRK, BTC-AM (AID 625;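 active = fluorescence slope after compound addition differing from the mean of all tested samples at 99.7% confidence, mostly higher but some lower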;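 also: thallium influx through GIRK channels coupled to M4 in HEK293 cells with BTC-AM dye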); settings: at 10 µM, actives lie on both sides
# In short: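 assay system = HEK293 cells with M4 receptor and GIRK channels | medium = pH 7.3 thallium assay buffer | doses = 10 µM final, single point | timing = cells overnight at 37 °C, BTC-AM loading 1 h, reads 2 min total | signal = BTC-AM fluorescence, 1 Hz kinetic reads | read-out = post-addition slope, 15–24 s, of baseline-normalized fluorescence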
# [7] = inhibitors of Sendai virus-induced IRF3 signaling, primary screen, TLR/RLR signaling modifier project, cell-based, Sendai virus stimulus, luciferase, 10K MLSCN set (AID 602276;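 active = inhibition at or above 50% at 10 µM; inactive = inhibition below 50%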;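 also: firefly luciferase from ISG56 promoter only with Renilla not read in this screen; 0% = Sendai virus plus DMSO and 100% = medium plus DMSO without virus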); settings: HEK293 RL24 IRF3 luciferase reporter, at 10 µM, stronger effect = higher value
# [8] = inhibitors of poly I:C-induced TLR3 signaling, primary screen, cell-based, poly I:C stimulus, luciferase, 10K MLSCN set (AID 602277); settings: HEK293-TLR3 RL24 IRF3 luciferase reporter, at 10 µM, stronger effect = higher value
# Muscarinic acetylcholine receptor M4 (Homo sapiens), sequence (P08173 whole entry, looked up): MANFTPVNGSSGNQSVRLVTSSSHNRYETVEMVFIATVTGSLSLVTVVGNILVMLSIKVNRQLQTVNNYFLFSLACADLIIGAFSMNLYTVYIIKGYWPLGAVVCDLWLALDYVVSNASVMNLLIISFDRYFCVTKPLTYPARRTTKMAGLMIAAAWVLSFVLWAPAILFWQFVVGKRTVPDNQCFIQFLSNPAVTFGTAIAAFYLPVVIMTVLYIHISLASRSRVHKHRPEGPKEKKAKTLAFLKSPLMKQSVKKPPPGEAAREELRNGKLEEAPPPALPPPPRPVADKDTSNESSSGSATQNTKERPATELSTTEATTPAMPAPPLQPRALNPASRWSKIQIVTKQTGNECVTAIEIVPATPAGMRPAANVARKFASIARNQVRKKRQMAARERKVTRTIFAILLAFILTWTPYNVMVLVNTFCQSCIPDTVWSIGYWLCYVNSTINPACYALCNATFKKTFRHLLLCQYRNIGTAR
# Voltage-gated potassium channel subunit beta-2 (Rattus norvegicus), sequence (P62483 whole entry, looked up): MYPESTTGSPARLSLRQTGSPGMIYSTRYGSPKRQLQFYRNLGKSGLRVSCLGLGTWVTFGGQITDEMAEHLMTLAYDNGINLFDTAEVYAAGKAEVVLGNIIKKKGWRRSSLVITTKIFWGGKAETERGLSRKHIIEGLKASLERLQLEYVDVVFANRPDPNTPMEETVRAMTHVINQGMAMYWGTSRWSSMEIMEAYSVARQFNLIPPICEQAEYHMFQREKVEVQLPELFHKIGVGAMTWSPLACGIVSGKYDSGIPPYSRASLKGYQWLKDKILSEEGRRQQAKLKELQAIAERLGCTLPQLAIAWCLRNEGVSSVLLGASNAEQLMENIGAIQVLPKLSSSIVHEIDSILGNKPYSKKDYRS
Compound,cell count [1],inhibition [1],inhibition of aggregation [2],nuclei count [2] [%],inhibition [3],nuclei count [3] [%],fluorescence slope [4],NADPH fluorescence slope [5],fluorescence slope [6],inhibition [7],inhibition [8]
CCCCC(c1nnnn1CS(=O)(=O)c1ccc(C)cc1)N1CCN(c2ccccc2)CC1 (stereo not drawn),370,6.6% (inactive),-10.3% (inactive),100,-47.5% (inactive),102,-0.46 (inactive),-2.8e-05 (inactive),0.00637 (inactive),32% (inactive),16.2% (inactive)
COc1ccc(C)cc1-n1nnnc1SCC(=O)NC(=O)NCc1ccco1,180,-9.6% (inactive),25% (inactive),65.2,8.9% (inactive),90.6,-0.57 (inactive),-1.3e-05 (inactive),0.00596 (inactive),16.7% (inactive),16% (inactive)
CCn1c(C(=O)N2CCCC(C(=O)O)C2)cc2sccc21 (stereo not drawn),335,26.3% (active),-57.1% (inactive),115,-32.2% (inactive),115,-0.485 (inactive),8.2e-05 (inactive),0.00595 (inactive),-2.79% (inactive),-4.5% (inactive)
CCN1CCN(c2c(Cl)cccc2NC(=O)c2ccc3c(c2)OCCO3)CC1,505,2.1% (inactive),-4.5% (inactive),111,-82.8% (inactive),216,-0.264 (inactive),-8.8e-06 (inactive),0.0079 (inactive),10.2% (inactive),18.4% (inactive)
CCCCCCn1c(SCCCC)nc2c1c(=O)[nH]c(=O)n2C,384,-8% (inactive),-12.5% (inactive),101,-10.4% (inactive),104,-0.543 (inactive),-3.9e-05 (inactive),0.00572 (inactive),0.691% (inactive),10.6% (inactive)
Cn1c(CCCNC(=O)c2ccccc2)nc2ccccc21,761,-25.8% (inactive),-0.3% (inactive),104,-49.3% (inactive),131,-0.275 (inactive),-5.3e-05 (inactive),0.00743 (inactive),13.2% (inactive),1.35% (inactive)
O=C(O)CCN1C(=O)c2ccccc2C1=O,325,5.2% (inactive),-1.9% (inactive),91.2,-54.5% (inactive),107,-0.585 (inactive),-3e-05 (inactive),0.00348 (inactive),14.6% (inactive),6.42% (inactive)
CCn1ncc(C2=NOC(C(=O)N3CCC(C(N)=O)CC3)C2)c1C (stereo not drawn),846,-7.8% (inactive),-19.8% (inactive),105,-117% (inactive),109,-0.47 (inactive),3.7e-05 (inactive),0.00576 (inactive),-11.4% (inactive),-7.82% (inactive)
CNC(=O)CC(C(=O)O)c1ccc(OCC(C)C)cc1 (stereo not drawn),611,-1.5% (inactive),-15.2% (inactive),114,13.6% (inactive),103,-0.562 (inactive),-8.4e-05 (inactive),0.00333 (inactive),9.55% (inactive),16.9% (inactive)
O=C(O)c1ccc(-n2nnnc2Oc2ccccc2C(=O)N2CCOCC2)cc1,478,-20.3% (inactive),-2.2% (inactive),53.4,2.2% (inactive),89.9,-0.482 (inactive),-1.8e-05 (inactive),0.0048 (inactive),21% (inactive),12.5% (inactive)
COc1ccc(Cc2nc3ccc(S(N)(=O)=O)cc3[nH]2)cc1OC,423,-22.9% (inactive),18.8% (inactive),58.6,75.1% (active),59.2,-0.553 (inactive),-2.6e-05 (inactive),0.00712 (inactive),9.58% (inactive),8.25% (inactive)
COc1ccc(S(=O)(=O)NC(CC(=O)NCc2ccco2)c2ccco2)cc1 (stereo not drawn),621,8.2% (inactive),0.5% (inactive),114,-67.3% (inactive),97.1,-0.566 (inactive),-3e-05 (inactive),0.00653 (inactive),19.3% (inactive),20.6% (inactive)
CC(C)(C)OC(=O)N1CCOCCOCCN(C(=O)OC(C)(C)C)CCOCCOCC1,395,0.8% (inactive),2.5% (inactive),92.3,-90.1% (inactive),119,-0.579 (inactive),-6.4e-05 (inactive),0.00267 (inactive),4.46% (inactive),6.47% (inactive)
Cc1cc(NS(=O)(=O)c2ccc(NC(=O)C(C)N3C(=O)c4ccccc4C3=O)cc2)nc(C)n1 (stereo not drawn),257,-2.1% (inactive),4.6% (inactive),98.5,-11.1% (inactive),90.8,-0.557 (inactive),-5.8e-05 (inactive),0.00257 (inactive),14.9% (inactive),18.8% (inactive)
COc1ccccc1NC(=O)c1nnn(CC(=O)Nc2ccccc2)c1N,234,-4.4% (inactive),-30.9% (inactive),95.9,-9.9% (inactive),103,-0.416 (inactive),5.5e-05 (inactive),0.00673 (inactive),9.85% (inactive),23.6% (inactive)
CC(C)(C)C1=C[C@@H](CO)C[C@@H](CO)C1,734,-3.5% (inactive),-19.6% (inactive),103,-25.8% (inactive),138,-0.391 (inactive),-0.000123 (inactive),0.00843 (inactive),10.7% (inactive),23.8% (inactive)
Cc1sc2ncnc(OCC(=O)N3CCN(S(=O)(=O)c4ccc(Cl)cc4)CC3)c2c1C,682,-9.4% (inactive),-30.8% (inactive),122,-50.8% (inactive),124,-0.612 (inactive),-4.9e-06 (inactive),0.00511 (inactive),-76.1% (inactive),98.9% (active)
CC(C)NC(=O)CSc1nnc(-c2ccc(C(C)(C)C)cc2)n1C,563,-16% (inactive),-4.3% (inactive),96.8,8% (inactive),117,-0.465 (inactive),5.2e-06 (inactive),0.00698 (inactive),4.36% (inactive),1.25% (inactive)
N#Cc1cc2sc3nnc(-c4ccncc4)n3c2cc1C#N,728,10.9% (inactive),-17.6% (inactive),49.6,22.9% (inactive),77.1,-0.529 (inactive),1.4e-05 (inactive),0.0043 (inactive),5.55% (inactive),-16.8% (inactive)
CCOC(=O)C1CCN(C(=O)Nc2ccc(Cl)cc2Cl)CC1,262,0% (inactive),25.3% (inactive),89.6,-16.8% (inactive),80.6,-0.463 (inactive),-4.6e-05 (inactive),0.00434 (inactive),14% (inactive),1.16% (inactive)
CC(=O)c1ccc(NC(=O)c2noc3c2CCCCC3)cc1,214,2.3% (inactive),-0.6% (inactive),108,-10.4% (inactive),118,-0.512 (inactive),-6e-05 (inactive),0.00493 (inactive),-32.5% (inactive),-114% (inactive)
O=C(/C=N/O)Nc1cccnc1,351,-10.2% (inactive),17.5% (inactive),86,57.2% (inactive),98.5,-0.552 (inactive),-2.2e-05 (inactive),0.00502 (inactive),21.9% (inactive),26.5% (inactive)
Cn1c(=O)[nH]c(=O)c2[nH]c(CN3CCN(C(=O)c4ccco4)CC3)nc21,418,-2.3% (inactive),-1.2% (inactive),124,-5.3% (inactive),131,-0.54 (inactive),-1.3e-05 (inactive),0.00483 (inactive),1.74% (inactive),11% (inactive)
CCn1nnc(-c2ccccc2NC(=O)c2ccc(-n3cnnn3)cc2)n1,333,-2.5% (inactive),-19% (inactive),97.1,1.4% (inactive),90.6,-0.5 (inactive),-0.000135 (inactive),0.00365 (inactive),15.3% (inactive),15.5% (inactive)
N#Cc1c(NC(=O)CSc2nc(N)cc(=O)[nH]2)sc2c1CCCCCC2,728,-14% (inactive),-2% (inactive),115,-105% (inactive),122,-0.578 (inactive),-3.4e-05 (inactive),0.00398 (inactive),-11.2% (inactive),-48.5% (inactive)
CCOC(=O)C1=C(C)Nc2ncnn2C1c1cc(OC)ccc1OC (stereo not drawn),465,4.5% (inactive),-7.4% (inactive),97.1,-356% (inactive),126,-0.236 (inactive),-2.1e-05 (inactive),0.00778 (inactive),16.3% (inactive),1.62% (inactive)
O=c1c2c3c(sc2nc2sc(C4CC4)nn12)CCCC3,428,-8.3% (inactive),19.5% (inactive),80.2,34.4% (inactive),67.7,-0.602 (inactive),3.7e-05 (inactive),0.00546 (inactive),-18.7% (inactive),-51.7% (inactive)
CC(=O)Nc1cccc(NC(=O)CSc2nnnn2C(C)C)c1,638,1.6% (inactive),13.7% (inactive),62.3,-46.4% (inactive),120,-0.436 (inactive),-2.6e-05 (inactive),0.00495 (inactive),12.9% (inactive),12.5% (inactive)
